NALP1 yeast inh: NALP1 inflammasome inhibitors in reconstituted yeast, colorimetric, S. cerevisiae, triplicate retest; S. cerevisiae NALP1/ASC/caspase-1 growth, X-gal OD620, 72 h; inhibition, % at 10 µM; hit rate 0.61% among 280,000; in the data active = inhibition mostly above about 24%, no sharp cut-off; inactive = mostly below about 32%
NLRP3 yeast inh: NALP3 inflammasome inhibitors in reconstituted yeast, primary screen, luminescence, uHTS | Yeast reconstituted NLRP3/ASC/caspase-1, beta-gal luminescence, 24 h | AID 2825, 2010 | inhibition, % at 10 µM | hit rate 0.39% among 330,000;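 active = inhibition of 50% or more; inactive = inhibition below 50%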;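 also: plate controls were induced DMSO wells for no effect and uninduced yeast grown without galactose for full effect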
Lmaj promast: Leishmania major promastigote growth inhibition, primary screen | inhibition, % at 10 µM | AID 1063, 2008 | hit rate 9% among 200,000 | Leishmania major promastigotes, resazurin fluorescence viability; in the data active = inhibition above about 50%;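 also: promastigotes grown with compound for 44 hours at 28 °C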
Calb FLC: C. albicans growth inhibition with fluconazole, primary screen, CaCi-2 strain, Alamar Blue fluorescence. C. albicans CaCi-2 + fluconazole, 48 h. growth inhibition, % (test concentration not listed). hit rate 0.57% among 300,000;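 active = growth inhibition above about 58% in most replicates, limit read from the data, passing the limit was not always enough; inconclusive = exactly half the replicates above a set limit; inactive = most replicates below a set limit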;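 also: all wells also contain fluconazole at 8 µg/ml as a sub-toxic cotreatment; 0% = median of DMSO wells and 100% = median of geldanamycin control wells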
PolyA inh: polyadenylation inhibitors in yeast reporter cells, primary screen, luminescence, S. cerevisiae | S. cerevisiae SKY197-pL101 polyadenylation reporter, beta-gal luminescence; efflux-impaired pdr1/pdr3 knockout yeast; score 100 = 6 SD above DMSO | activity score, % at 12 µM | hit rate 0.02% among 300,000;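 active = lowest replicate activity score at least 50, where 100 means six control SD above control mean; inconclusive = lowest score under 50 but half or more replicates reach 50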;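 also: yeast exposed to compound for 9 h at 30 °C; higher score means more reporter readthrough which indicates perturbed polyadenylation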
T cruzi repl: inhibitors of intracellular T. cruzi growth, primary screen, luminescence, NIH3T3 host cells | T. cruzi beta-gal in NIH3T3, 90 h | inhibition, % (no concentration beside the values) | hit rate 1.4% among 300,000 | AID 1885, 2009;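 active = mean inhibition across valid replicates above about 55%, limit read from the data; inconclusive = mean below that limit but half or more replicates reach it; inactive = mean below it, under half of replicates reach it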;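 also: signal also drops with host cell toxicity which is not excluded here; 0% = plate median of DMSO wells and 100% = zero luminescence signal; higher percent means less beta-gal luminescence so fewer parasites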
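assay system = mouse NIH/3T3 fibroblasts infected with β-gal-expressing T. cruzi Tulahuen C4 | input = 5,000 NIH/3T3 host cells per well | buffer or medium = DMEM plus 2% FBS | timing = 3 h host attachment, then at least 90 h co-culture | measured by = GalScreen luminescence, 60 min | evaluation = luminescence reflecting intracellular parasite burden, expressed as percent inhibition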
An asterisk follows results filed as active; ? = inconclusive; / = no result shown. This excerpt belongs to a sample that is enriched for hits.

SMILES	NALP1 yeast inh	NLRP3 yeast inh	Lmaj promast	Calb FLC	PolyA inh	T cruzi repl
O=C(Cc1ccc(-n2c(=O)[nH]c3ccsc3c2=O)cc1)N1CCN(c2ccc(Cl)cc2)CC1	32	0	70*	-5	-5	1
Cc1cccc(C(=O)Oc2c(Br)cc(Br)cc2/C=N/NC(=O)c2ccncc2)c1	28*	5	/	31	-5	-1
CC1Cc2ccccc2N1CC(=O)NC(=O)NC1CCCCC1 (stereo not given)	3	13	92*	22	-3	1
O=C(NC1CCCCCCC1)c1c(O)c2ccccc2[nH]c1=O	-2	11	5	-8	21	23
CC1=NN(c2ccc(F)cc2)C(=O)C1C(c1cccc(O)c1)c1c(C)[nH]n(-c2ccc(F)cc2)c1=O (stereo not given)	18	7	72*	-2	18	-7
CC(NC(=O)CC(c1ccccc1)c1cc(Cl)ccc1O)c1ccccc1 (stereo not given)	35	/	98*	-5	2	10
Cc1ccc(C)c(N(CC(=O)NC2CCCC2)S(=O)(=O)c2ccccc2)c1	10	-8	/	1	-9	5
O=C(/C=C/c1ccc(F)cc1)c1ccccc1Br	55*	15	94*	-16	-13	-20
O=c1c(Cl)c(Cl)cnn1Cc1ccccc1Cl	28	/	76*	20	-13	25
CC(C)NC(=O)c1cc(-c2ccco2)nn1-c1ccc(Cl)cc1	-3	4	50*	?	5	24
COc1cc2c(OC(C)=O)c3c(c(-c4ccc5c(c4)OCO5)c2cc1OC)C(=O)OC3	-24	-6	-8	66	6	30
CON(C)C(=O)CC(CNC(=O)OC(C)(C)C)c1ccc(Cl)cc1 (stereo not given)	/	20	/	/	/	/
Cc1ccc(S(=O)(=O)N2CCN(c3ncnc4sccc34)CC2)cc1C	/	34	/	/	/	/
Cc1cccc(C)c1N(CC(=O)N/N=C/c1cc(Br)c(C)o1)S(C)(=O)=O	5	20	71*	0	16	-7
CC(C)C(=O)Nc1ccccc1-c1nc2ccccc2[nH]c1=O	7	11	/	-12	-9	0
Cc1ccc2oc(-c3cccc(NC(=S)NC(=O)/C=C/c4ccco4)c3)nc2c1	18	15	100*	4	-2	-32
COC(=O)c1cc2ccsc2n1Cc1nc(-c2ccc(Cl)cc2)oc1C	4	23	99*	-6	-6	29
C[C@@H]1CC(=O)[C@H]2CC(CO)=CCC[C@@H]2[C@@]1(C)CC/C(=C/CO)CO	/	11	/	/	/	/
COc1ccc(C2N(c3cc(Cl)ccc3OC)C(=O)C3CCCN32)cc1OC (stereo not given)	-9	10	2	-6	-2	-13
COc1ccc2oc(C(=O)OCC(=O)NCc3ccccc3OC)c(C)c2c1	/	13	/	2	17	-7
CCCOc1ccc(C(=O)c2nc3c(n2O)CCCC3)cc1	15	-26	4	-20	-5	4
COc1ccc(CNc2ccc3c(c2)ncn3-c2ccccc2OC)cc1	2	46	100*	-10	6	26
CN(Cc1ccccc1)c1ccc(N2C(=O)CCCC2=O)cc1[N+](=O)[O-]	34	21	81*	-2	1	4
CN(C)CCCN(C(=O)c1cccs1)c1nc2cc3c(cc2s1)OCO3	8	17	36	10	16	67*
Cc1cc(C)c(C#N)c(SCc2ccccc2[N+](=O)[O-])n1	31	23	-1	1	-15	-7
SMILES	NALP1 yeast inh	NLRP3 yeast inh	Lmaj promast	Calb FLC	PolyA inh	T cruzi repl
CCN(CC)S(=O)(=O)c1ccc(N2CCOCC2)c(NC(=O)C(=O)c2c(-c3ccccc3)cc3ccccn23)c1	-1	-2	24	34	-9	?
CC(=O)N(C)c1ccc(C(O)(C(F)(F)F)C(F)(F)F)cc1	1	20	99*	9	-5	-1
Cc1c(CBr)[n+](=O)c2c(n1[O-])C(Br)CCC2Br (stereo not given)	42*	22	/	0	-12	-20
CN(C)C(=O)c1cc2cc(Br)ccc2s1	-1	23	-2	-11	-24	-18
C/C(=N\NC(=O)CN(c1ccccc1)S(=O)(=O)c1ccccc1[N+](=O)[O-])C(C)(C)C	14	21	90*	-3	2	-13
COc1ccc(C(=O)N/N=C/c2ccccc2C(=O)O)cc1OC	/	9	/	17	-8	-8
O=C(Cc1ccccc1)N1CCN(c2ccccc2F)CC1	13	10	/	-3	-4	-12
C#CC1(O)CC(C)NCC1(C)CCC#N (stereo not given)	10	10	-4	-4	4	-19
OCCNCCCCOc1ccc(F)cc1	6	22	63*	6	-27	6
S=c1[nH]nc(COc2ccccc2)n1/N=C/C(Cl)=C/c1ccccc1	2	38	81*	4	-2	12
CCN(c1ccccc1)S(=O)(=O)c1ccc(Oc2ccccc2C(C)=O)nc1	/	13	/	/	/	/
O=C(C[n+]1cc(-c2ccc(Cl)cc2)n2c1CCCCC2)c1ccccc1	6	-3	/	37	-4	21
CC1CCN(c2ccc(NC(=O)Cn3c(=O)oc4ccccc43)cc2)CC1	3	10	/	-13	-4	3
NC(=O)c1cc([N+](=O)[O-])ccc1NCc1ccc(O)cc1	/	2	/	/	/	/
CC1CCN(CC(=O)Nc2ccc(C(=O)N3CCCCC3)cc2)CC1	-6	12	/	-3	13	-10
Cc1ccc(CNC(=O)C2CCCN(C(=O)N(C)C)C2)cc1 (stereo not given)	-5	10	86*	-8	-6	-13
CC(=O)c1ccc(NC(=O)c2ccn(C(=O)OCC(C)C)n2)cc1	4	32	-7	-15	-1	-11
C#CCNC(=O)C1=C[C@@H](C2CCCCC2)C[C@@H](OCc2ccc(CO)cc2)O1	4	20	96*	-10	-6	11
Cc1cccc(CN(CC(=O)N/N=C/c2cccs2)S(=O)(=O)c2ccc(Cl)cc2)c1	15	9	93*	-12	-2	28
CN(c1nc2ccccc2nc1Cl)S(=O)(=O)c1ccccc1	5	24	/	-10	-17	-3
CCN(Cc1ccc(Cl)s1)C(=O)c1cccc(OCc2c(C)noc2C)c1	/	16	/	/	/	/
COc1ccc(N2CCN(c3oc(COc4ccccc4)nc3C#N)CC2)cc1	1	22	-6	/	/	/
O=C(c1cc(Br)c(Br)s1)N1CCN(c2ccccn2)CC1	8	39	/	?	-1	20
O=C(Cn1cnc2cc([N+](=O)[O-])ccc2c1=O)Nc1ccc(Br)cc1	-2	17	/	11	5	68*
CCN(CC)c1ccc(NC(=O)c2cnccn2)cc1S(=O)(=O)Nc1ccc(OC)cc1	18	0	64*	14	-9	14

Source: PubChem
